Assay results published in ChEMBL document CHEMBL4373668, “Bivalent AMPA receptor positive allosteric modulators of the bis(pyrimidine) series” (Medchemcomm, 2019).

Columns and labels:
[1] = target: T1, Glutamate receptor ionotropic, AMPA (Rattus norvegicus) (UniProt P19491+P19492+P19493+P19490); test: Positive allosteric modulation of rat Purkinje neuron AMPA receptor assessed as change in kainate-induced current at 10^-7 M measured for 2 mins by patch clamp assay (rvb = 100%)
Outline: (§1)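 Purkinje neurons were freshly isolated from the cerebellum of 12–16-day-old rat pups by protease/collagenase digestion at 34°C under O₂. Whole-cell patch clamp was used, with compounds given by fast perfusion in extracellular saline at pH 7.32. Kainic acid (20 µM) was applied three times per concentration, 2 min apart, with a 3-min washout between concentrations. Current amplitude was normalized to the KA control (100%), using 4–7 neurons per concentration.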

[2] = target: T1, Glutamate receptor ionotropic, AMPA (Rattus norvegicus); test: Positive allosteric modulation of rat Purkinje neuron AMPA receptor assessed as change in kainate-induced current at 10^-6 M measured for 2 mins by patch clamp assay (rvb = 100%); outline: as §1
[3] = target: T1, Glutamate receptor ionotropic, AMPA (Rattus norvegicus); test: Positive allosteric modulation of rat Purkinje neuron AMPA receptor assessed as change in kainate-induced current at 10^-5 M measured for 2 mins by patch clamp assay (rvb = 100%)
[4] = target: T1, Glutamate receptor ionotropic, AMPA (Rattus norvegicus); test: Positive allosteric modulation of rat Purkinje neuron AMPA receptor assessed as change in kainate-induced current at 3 x 10^-5 M measured for 2 mins by patch clamp assay (rvb = 100%)
[5] = target: T1, Glutamate receptor ionotropic, AMPA (Rattus norvegicus); test: Positive allosteric modulation of rat Purkinje neuron AMPA receptor assessed as change in kainate-induced current at 10^-12 M measured for 2 mins by patch clamp assay (rvb = 100%); outline: as §1
[6] = target: T1, Glutamate receptor ionotropic, AMPA (Rattus norvegicus); test: Positive allosteric modulation of rat Purkinje neuron AMPA receptor assessed as change in kainate-induced current at 10^-11 M measured for 2 mins by patch clamp assay (rvb = 100%); outline: as §1
[7] = target: T1, Glutamate receptor ionotropic, AMPA (Rattus norvegicus); test: Positive allosteric modulation of rat Purkinje neuron AMPA receptor assessed as change in kainate-induced current at 10^-10 M measured for 2 mins by patch clamp assay (rvb = 100%); outline: as §1
[8] = target: T1, Glutamate receptor ionotropic, AMPA (Rattus norvegicus); test: Positive allosteric modulation of rat Purkinje neuron AMPA receptor assessed as change in kainate-induced current at 10^-9 M measured for 2 mins by patch clamp assay (rvb = 100%); outline: as §1
[9] = target: T1, Glutamate receptor ionotropic, AMPA (Rattus norvegicus); test: Positive allosteric modulation of rat Purkinje neuron AMPA receptor assessed as change in kainate-induced current at 10^-8 M measured for 2 mins by patch clamp assay (rvb = 100%); outline: as §1

Row | Activity [1] | Activity [2] | Activity [3] | Activity [4] | Activity [5] | Activity [6] | Activity [7] | Activity [8] | Activity [9] | Compound
1 | 98% | – | – | – | 100% | 84% | 72% | 82% | 92% | CC(C)c1nc2c(c(Oc3ccc(Oc4nc(C(C)C)nc5c4CCCC5)cc3)n1)CCCC2
2 | 100% | – | – | – | 100% | 117% | 126% | 155% | 128% | CCc1nc2c(c(Oc3ccc(Oc4nc(CC)nc5c4CCCC5)cc3)n1)CCCC2
3 | 85% | 78% | – | – | 108% | 132% | 143% | 170% | 123% | Cc1nc2c(c(Oc3ccc(Oc4nc(C)nc5c4CCCC5)cc3)n1)CCCC2

Further lines, the compound ahead of its results:

Row | Compound | Activity [1] | Activity [2] | Activity [3] | Activity [4] | Activity [5] | Activity [6] | Activity [7] | Activity [8] | Activity [9]
4 | NS(=O)(=O)c1cc2c(cc1Cl)NC(C1CC3C=CC1C3)NS2(=O)=O (stereo not given) | 100% | 145% | 235% | 560% | – | – | – | – | –
5 | CC(C)(C)c1nc2c(c(Oc3ccc(Oc4nc(C(C)(C)C)nc5c4CCCC5)cc3)n1)CCCC2 | 133% | 145% | – | – | – | 100% | 108% | 120% | 125%
6 | c1cc(Oc2nc(C3CC3)nc3c2CCCC3)ccc1Oc1nc(C2CC2)nc2c1CCCC2 | 97% | 96% | – | – | – | 100% | 100% | 95% | 96%
